Laboratory results reported in ChEMBL document CHEMBL3734698, “1H-Pyrazolo[3,4-g]hexahydro-isoquinolines as potent GR antagonists with reduced hERG inhibition and an improved pharmacokinetic profile” (Bioorg Med Chem Lett, 2015).
Active and inactive are the calls of the source. The calls are words filed in the database; no cut-off is given here.

Tests used:
Glucocorticoid receptor [1] = target: T1, Glucocorticoid receptor (Homo sapiens, UniProt P04150); assay: Antagonist activity at glucocorticoid receptor in human HepG2 cells assessed as inhibition of glucocorticoid-induced TAT activity after 24 hrs; format: cell-based
T1 sequence (P04150 whole entry): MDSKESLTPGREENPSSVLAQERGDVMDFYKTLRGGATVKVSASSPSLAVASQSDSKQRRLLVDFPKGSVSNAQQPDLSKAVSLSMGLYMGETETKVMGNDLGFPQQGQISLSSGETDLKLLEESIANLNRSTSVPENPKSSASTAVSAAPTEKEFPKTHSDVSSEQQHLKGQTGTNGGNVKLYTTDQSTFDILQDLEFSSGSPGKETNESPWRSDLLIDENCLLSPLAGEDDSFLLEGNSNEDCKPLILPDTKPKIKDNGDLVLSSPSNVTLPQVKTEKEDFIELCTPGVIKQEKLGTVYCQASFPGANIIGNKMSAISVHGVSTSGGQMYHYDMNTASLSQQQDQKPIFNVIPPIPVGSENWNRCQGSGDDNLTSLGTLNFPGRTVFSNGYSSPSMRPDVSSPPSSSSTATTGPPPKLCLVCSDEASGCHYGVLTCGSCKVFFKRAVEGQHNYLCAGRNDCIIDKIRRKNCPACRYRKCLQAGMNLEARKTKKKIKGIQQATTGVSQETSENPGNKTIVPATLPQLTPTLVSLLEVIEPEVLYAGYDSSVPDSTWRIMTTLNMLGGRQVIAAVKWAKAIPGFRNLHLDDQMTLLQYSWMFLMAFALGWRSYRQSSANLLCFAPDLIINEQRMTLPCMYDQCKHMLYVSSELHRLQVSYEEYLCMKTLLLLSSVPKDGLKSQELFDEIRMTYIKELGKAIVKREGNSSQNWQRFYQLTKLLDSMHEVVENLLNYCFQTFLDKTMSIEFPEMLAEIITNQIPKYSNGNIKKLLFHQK

Glucocorticoid receptor [2] = target: T1, Glucocorticoid receptor; assay: Binding affinity to human recombinant glucocorticoid receptor by fluorescence polarization assay
hERG (KCNH2) [3] = target: T2, hERG (KCNH2) (Homo sapiens, UniProt Q12809); assay: Inhibition of human ERG at 1 uM by patch clamp technique
T2 sequence (Q12809 whole entry): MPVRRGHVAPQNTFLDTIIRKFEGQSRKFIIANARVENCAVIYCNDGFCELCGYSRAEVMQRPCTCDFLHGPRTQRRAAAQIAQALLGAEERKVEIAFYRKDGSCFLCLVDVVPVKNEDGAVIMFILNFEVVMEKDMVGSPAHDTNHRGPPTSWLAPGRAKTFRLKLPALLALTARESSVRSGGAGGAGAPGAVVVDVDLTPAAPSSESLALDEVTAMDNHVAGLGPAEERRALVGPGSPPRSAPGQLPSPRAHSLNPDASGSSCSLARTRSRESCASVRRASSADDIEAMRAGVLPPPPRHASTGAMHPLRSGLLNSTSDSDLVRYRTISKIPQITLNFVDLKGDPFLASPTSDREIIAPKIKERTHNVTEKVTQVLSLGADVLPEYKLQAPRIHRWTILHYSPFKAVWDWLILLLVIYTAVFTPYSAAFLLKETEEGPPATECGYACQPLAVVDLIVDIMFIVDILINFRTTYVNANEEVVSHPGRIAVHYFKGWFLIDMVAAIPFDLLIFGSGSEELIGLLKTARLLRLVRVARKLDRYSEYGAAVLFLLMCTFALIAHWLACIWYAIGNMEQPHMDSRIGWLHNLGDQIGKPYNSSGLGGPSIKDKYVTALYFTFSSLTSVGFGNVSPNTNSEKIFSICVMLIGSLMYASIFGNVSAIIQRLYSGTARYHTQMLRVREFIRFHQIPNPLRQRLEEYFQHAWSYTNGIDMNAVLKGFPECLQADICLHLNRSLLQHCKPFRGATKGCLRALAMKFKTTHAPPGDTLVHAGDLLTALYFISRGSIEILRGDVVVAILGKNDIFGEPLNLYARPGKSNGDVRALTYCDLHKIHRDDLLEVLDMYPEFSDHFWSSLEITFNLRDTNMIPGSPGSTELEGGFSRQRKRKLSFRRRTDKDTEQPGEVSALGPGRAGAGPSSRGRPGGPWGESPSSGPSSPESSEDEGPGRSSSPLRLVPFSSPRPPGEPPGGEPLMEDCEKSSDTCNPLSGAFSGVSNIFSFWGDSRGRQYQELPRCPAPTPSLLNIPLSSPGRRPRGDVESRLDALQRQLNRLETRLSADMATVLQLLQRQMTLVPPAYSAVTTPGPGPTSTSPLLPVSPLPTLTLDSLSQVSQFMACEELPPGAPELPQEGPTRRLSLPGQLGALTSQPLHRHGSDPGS

hERG (KCNH2) [4] = target: T2, hERG (KCNH2); assay: Inhibition of human ERG at 10 uM by patch clamp technique
[5] = Cmax in rat at 5 mg/kg, po; format: ADME, organism-based; parameters: dose 5 mg/kg, route oral; conditions: in vivo
Procedure, shortened: (§1)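 Rat pharmacokinetics: oral dosing at 5 mg/kg in 10% DMSO in 0.5% aqueous methyl cellulose. Intravenous dosing at 1 mg/kg in 10% DMSO, 45% PEG400 and 45% propylene glycol. Plasma Cmax was taken after the oral dose and clearance after the iv dose, and oral bioavailability was derived.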

[6] = Clearance in rat at 1 mg/kg, iv; format: ADME, organism-based; conditions: in vivo; procedure, shortened: as §1
Rattus norvegicus [7] = assay: Reduction in olanzapine-induced weight gain in rat at 20 mg/kg, po bid administered for 21 days measured from day 4 of compound dosing; format: functional, organism-based
[8] = target: Voltage-gated inwardly rectifying potassium channel KCNH2 (Homo sapiens, UniProt Q12809); assay: Inhibition of human ERG by patch clamp technique
Sequence of Voltage-gated inwardly rectifying potassium channel KCNH2 (Q12809 whole entry): as above

Rattus norvegicus [9] = assay: Reduction in cortisone-induced glucose level in rat at 30 mg/kg, po bid; format: functional, organism-based
Procedure, shortened: (§2)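 Rats received cortisone 30 mg/kg sc once daily for six days. Test agent was given orally twice daily at 30 mg/kg. Glucose and insulin levels were compared with cortisone-only and no-cortisone controls, with mifepristone at the same oral regimen as positive control.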

Rattus norvegicus [10] = assay: Reduction in cortisone-induced insulin level in rat at 30 mg/kg, po bid; format: functional, organism-based; procedure, shortened: as §2

Structure (SMILES)	Ki (Glucocorticoid receptor [1]) [nM]	Ki (Glucocorticoid receptor [2]) [nM]	Cmax [5] [ng/mL]	clearance [6] [mL/min/kg]	inhibition at 1 µM (hERG (KCNH2) [3]) [%]	inhibition at 10 µM (hERG (KCNH2) [4]) [%]	Activity (Rattus norvegicus [7])	IC50 [8] [µM]	Activity (Rattus norvegicus [9])	Activity (Rattus norvegicus [10])
O=C(c1cscn1)[C@]12Cc3cnn(-c4ccc(F)cc4)c3C=C1CCN(S(=O)(=O)c1ccc(C(F)(F)F)cc1)C2	22	0.14								
O=C(c1cocn1)[C@]12Cc3cnn(-c4ccc(F)cc4)c3C=C1CCN(S(=O)(=O)c1ccc(C(F)(F)F)cc1)C2	63	0.16								
CCOC[C@]12Cc3cnn(-c4ccc(F)cc4)c3C=C1CCN(S(=O)(=O)c1ccc(C(F)(F)F)cc1)C2							Active			
O=C(c1cccnc1)[C@]12Cc3cnn(-c4ccc(F)cc4)c3C=C1CCN(S(=O)(=O)c1ccc(C(F)(F)F)cc1)C2	151	0.83								
O=C(c1cnccn1)[C@]12Cc3cnn(-c4ccc(F)cc4)c3C=C1CCN(S(=O)(=O)c1ccc(C(F)(F)F)cc1)C2	98	0.21								
CC#C[C@]1(O)CC[C@H]2[C@@H]3CCC4=CC(=O)CCC4=C3[C@@H](c3ccc(N(C)C)cc3)C[C@@]21C									Active	Active
O=C(c1ccccn1)[C@]12Cc3cnn(-c4ccc(F)cc4)c3C=C1CCN(S(=O)(=O)c1cccc(C(F)(F)F)c1)C2	14	0.1	155	40						

Further compounds by falling Ki (Glucocorticoid receptor [1]), results first:

Ki (Glucocorticoid receptor [1]) [nM]	Ki (Glucocorticoid receptor [2]) [nM]	Cmax [5] [ng/mL]	clearance [6] [mL/min/kg]	Structure (SMILES)	inhibition at 1 µM (hERG (KCNH2) [3]) [%]	inhibition at 10 µM (hERG (KCNH2) [4]) [%]	Activity (Rattus norvegicus [7])	IC50 [8] [µM]	Activity (Rattus norvegicus [9])	Activity (Rattus norvegicus [10])
11.4	0.19			COc1cccc(S(=O)(=O)N2CCC3=Cc4c(cnn4-c4ccc(F)cc4)C[C@]3(C(=O)c3ccccn3)C2)c1	24	36		> 19		
11	0.29	322	28.7	O=C(c1ccccn1)[C@]12Cc3cnn(-c4ccc(F)cc4)c3C=C1CCN(S(=O)(=O)c1ccc(C(F)(F)F)c(F)c1)C2	8	17				
9.7	0.73	112	103	O=C(c1ccccn1)[C@]12Cc3cnn(-c4ccc(F)cc4)c3C=C1CCN(S(=O)(=O)c1ccc(F)c(C(F)(F)F)c1)C2	16	31				
7.5	0.22	398	44	O=C(c1ccccn1)[C@]12Cc3cnn(-c4ccc(F)cc4)c3C=C1CCN(S(=O)(=O)c1ccc(F)c(F)c1)C2	10	35				
6.8	0.14			Cc1cccc(S(=O)(=O)N2CCC3=Cc4c(cnn4-c4ccc(F)cc4)C[C@]3(C(=O)c3ccccn3)C2)c1	17	30				
